Values after ≈ are worked out from the molar mass of the structure shown. Non-standard residues stand in square brackets, D forms with d. Residues, ends and D or L forms follow the SMILES beside them. Phe(3-F) = N[C@@H](Cc1cccc(F)c1)C(=O)O
Assays:
Saccharomyces cerevisiae [1] = test: Antifungal activity against wild type Saccharomyces cerevisiae ATCC 9763 in YNPG-proline medium after 24 hrs by microdilution method; format: functional; conditions: ATCC 9763, 24 h
Saccharomyces cerevisiae [2] = test: Antifungal activity against Saccharomyces cerevisiae AD12345678 in YNPG-proline medium after 24 hrs by microdilution method; format: functional; conditions: AD12345678, 24 h
Saccharomyces cerevisiae [3] = test: Antifungal activity against Saccharomyces cerevisiae ADCDR1 expressing Candida albicans CDR1 efflux pump in YNPG-proline medium after 24 hrs by microdilution method; format: functional; conditions: ADCDR1, 24 h
Saccharomyces cerevisiae [4] = test: Antifungal activity against Saccharomyces cerevisiae ADCDR2 expressing Candida albicans CDR2 efflux pump in YNPG-proline medium after 24 hrs by microdilution method; format: functional; conditions: ADCDR2, 24 h
Saccharomyces cerevisiae [5] = test: Antifungal activity against Saccharomyces cerevisiae ADMDR1 expressing Candida albicans MDR1 efflux pump in YNPG-proline medium after 24 hrs by microdilution method; format: functional; conditions: ADMDR1, 24 h
Candida albicans [6] = test: Antifungal activity against wild type Candida albicans 10261 in RPMI-1640 buffered medium after 24 hrs by microdilution method; format: functional; conditions: Candida albicans, 10261, 24 h; read-out: MIC
Method in brief: (§1)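 C. albicans cells were grown in 2% glucose, 1% yeast extract, 1% Bacto peptone medium before testing. […] CARE-2 fingerprinting confirmed that each pair is a single strain.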

Candida albicans [7] = test: Antifungal activity against fluconazole sensitive Candida albicans isolate Gu4 in RPMI-1640 buffered medium after 24 hrs by microdilution method; format: functional; conditions: Candida albicans, isolate Gu4, 24 h; read-out: MIC; method in brief: as §1
Candida albicans [8] = test: Antifungal activity against fluconazole resistant Candida albicans isolate Gu5 overexpressing CDR1 and CDR2 in RPMI-1640 buffered medium after 24 hrs by microdilution method; format: functional; conditions: isolate Gu5, 24 h
Method in brief: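 C. albicans cells were grown in 2% glucose, 1% yeast extract, 1% Bacto peptone medium before testing. CARE-2 fingerprinting confirmed that each pair is a single strain.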

Candida albicans [9] = test: Antifungal activity against fluconazole sensitive Candida albicans isolate B3 in RPMI-1640 buffered medium after 24 hrs by microdilution method; format: functional; conditions: Candida albicans, isolate B3, 24 h; read-out: MIC; method in brief: as §1
Candida albicans [10] = test: Antifungal activity against fluconazole resistant Candida albicans isolate B4 overexpressing MDR1 in RPMI-1640 buffered medium after 24 hrs by microdilution method; format: functional; conditions: Candida albicans, isolate B4, 24 h; read-out: MIC; method in brief: as §1
Saccharomyces cerevisiae [11] = test: Drug uptake in Saccharomyces cerevisiae AD12345678 at 200 uM pretreated for 10 mins measured after 60 mins by fluorescamine staining; format: ADME, organism-based; conditions: in vivo, 1 h
Saccharomyces cerevisiae [12] = test: Drug uptake in Saccharomyces cerevisiae ADCDR1 expressing Candida albicans CDR1 efflux pump at 200 uM pretreated for 10 mins measured after 60 mins by fluorescamine staining; format: ADME, organism-based; conditions: in vivo, 1 h
Saccharomyces cerevisiae [13] = test: Drug uptake in Saccharomyces cerevisiae ADCDR2 expressing Candida albicans CDR2 efflux pump at 200 uM pretreated for 10 mins measured after 60 mins by fluorescamine staining; format: ADME, organism-based; conditions: in vivo, 1 h
Saccharomyces cerevisiae [14] = test: Drug uptake in Saccharomyces cerevisiae ADMDR1 expressing Candida albicans MDR1 efflux pump at 200 uM pretreated for 10 mins measured after 60 mins by fluorescamine staining; format: ADME, organism-based; conditions: in vivo, 1 h
Saccharomyces cerevisiae [15] = test: Prodrug stability in wild type Saccharomyces cerevisiae ATCC 9763 assessed as compound cleavage rate measured per mg of protein; format: ADME, organism-based; conditions: in vivo
Saccharomyces cerevisiae [16] = test: Prodrug stability in Saccharomyces cerevisiae AD12345678 assessed as compound cleavage rate measured per mg of protein; format: ADME, organism-based; conditions: in vivo
Saccharomyces cerevisiae [17] = test: Prodrug stability in Saccharomyces cerevisiae ADCDR1 expressing Candida albicans CDR1 efflux pump assessed as compound cleavage rate measured per mg of protein; format: ADME, organism-based; conditions: in vivo
Saccharomyces cerevisiae [18] = test: Prodrug stability in Saccharomyces cerevisiae ADCDR2 expressing Candida albicans CDR2 efflux pump assessed as compound cleavage rate measured per mg of protein; format: ADME, organism-based; conditions: in vivo
Saccharomyces cerevisiae [19] = test: Prodrug stability in Saccharomyces cerevisiae ADMDR1 expressing Candida albicans MDR1 efflux pump assessed as compound cleavage rate measured per mg of protein; format: ADME, organism-based; conditions: in vivo
Candida albicans [20] = test: Prodrug stability in wild type Candida albicans 10261 assessed as compound cleavage rate measured per mg of protein; format: ADME, organism-based; conditions: in vivo
Candida albicans [21] = test: Prodrug stability in fluconazole sensitive Candida albicans isolate Gu4 assessed as compound cleavage rate measured per mg of protein; format: ADME, organism-based; conditions: in vivo
Method in brief: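 Oligopeptides were incubated with cell extracts of the yeast cells, and their hydrolytic enzymes cleaved them. The amino acids released were quantified by the Cd-ninhydrin method.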

Candida albicans [22] = test: Prodrug stability in fluconazole sensitive Candida albicans isolate B3 assessed as compound cleavage rate measured per mg of protein; format: ADME, organism-based; conditions: in vivo
Saccharomyces cerevisiae [23] = test: Antifungal activity against wild type Saccharomyces cerevisiae ATCC 9763 in YNPG medium containing 1 mg/ml […] after 24 hrs by microdilution method; format: functional; conditions: ATCC 9763, 24 h
Saccharomyces cerevisiae [24] = test: Antifungal activity against Saccharomyces cerevisiae AD12345678 in YNPG medium containing 1 mg/ml […] after 24 hrs by microdilution method; format: functional; conditions: AD12345678, 24 h
Saccharomyces cerevisiae [25] = test: Antifungal activity against Saccharomyces cerevisiae ADCDR1 expressing Candida albicans CDR1 efflux pump in YNPG medium containing 1 mg/ml […] after 24 hrs by microdilution method; format: functional; conditions: ADCDR1, 24 h
Saccharomyces cerevisiae [26] = test: Antifungal activity against Saccharomyces cerevisiae ADCDR2 expressing Candida albicans CDR2 efflux pump in YNPG medium containing 1 mg/ml […] after 24 hrs by microdilution method; format: functional; conditions: ADCDR2, 24 h
Saccharomyces cerevisiae [27] = test: Antifungal activity against Saccharomyces cerevisiae ADMDR1 expressing Candida albicans MDR1 efflux pump in YNPG medium containing 1 mg/ml […] after 24 hrs by microdilution method; format: functional; conditions: ADMDR1, 24 h

SMILES: CC(C)C[C@H](NC(=O)[C@@H](N)COCCN)C(=O)NCC(=O)O
- MIC (Saccharomyces cerevisiae [1]): 8 µg/mL (≈ 25.1 µM)
- MIC (Saccharomyces cerevisiae [2]): 4 µg/mL (≈ 12.6 µM)
- MIC (Saccharomyces cerevisiae [3]): 1 µg/mL (≈ 3.14 µM)
- MIC (Saccharomyces cerevisiae [4]): 1 µg/mL (≈ 3.14 µM)
- MIC (Saccharomyces cerevisiae [5]): 4 µg/mL (≈ 12.6 µM)
- MIC (Candida albicans [6]): 128 µg/mL (≈ 402 µM)
- MIC (Candida albicans [7]): 256 µg/mL (≈ 804 µM)
- MIC (Candida albicans [8]): 16 µg/mL (≈ 50.3 µM)
- MIC (Candida albicans [9]): 64 µg/mL (≈ 201 µM)
- MIC (Candida albicans [10]): 32 µg/mL (≈ 101 µM)

SMILES: CCC[C@H](N)C(=O)N[C@@H](CNC(=O)/C=C/C(=O)OC)C(=O)O
- MIC (Saccharomyces cerevisiae [1]): 4 µg/mL (≈ 12.7 µM)
- MIC (Saccharomyces cerevisiae [2]): 4 µg/mL (≈ 12.7 µM)
- MIC (Saccharomyces cerevisiae [3]): 0.5 µg/mL (≈ 1.59 µM)
- MIC (Saccharomyces cerevisiae [4]): 1 µg/mL (≈ 3.17 µM)
- MIC (Saccharomyces cerevisiae [5]): 4 µg/mL (≈ 12.7 µM)
- MIC (Candida albicans [6]): 2 µg/mL (≈ 6.34 µM)
- MIC (Candida albicans [7]): 2 µg/mL (≈ 6.34 µM)
- MIC (Candida albicans [8]): 0.125 µg/mL (≈ 0.396 µM)
- MIC (Candida albicans [9]): 4 µg/mL (≈ 12.7 µM)
- MIC (Candida albicans [10]): 4 µg/mL (≈ 12.7 µM)
- Drug uptake (Saccharomyces cerevisiae [11]): 0.96 nmol/min/mg
- Drug uptake (Saccharomyces cerevisiae [12]): 1.86 nmol/min/mg
- Drug uptake (Saccharomyces cerevisiae [13]): 1.56 nmol/min/mg
- Drug uptake (Saccharomyces cerevisiae [14]): 1.02 nmol/min/mg
- Stability (Saccharomyces cerevisiae [15]): 14 nmol/min
- Stability (Saccharomyces cerevisiae [16]): 14 nmol/min
- Stability (Saccharomyces cerevisiae [17]): 14 nmol/min
- Stability (Saccharomyces cerevisiae [18]): 14 nmol/min
- Stability (Saccharomyces cerevisiae [19]): 14 nmol/min
- Stability (Candida albicans [20]): 20 nmol/min
- Stability (Candida albicans [21]): 20 nmol/min
- Stability (Candida albicans [22]): 20 nmol/min

SMILES: CCC[C@H](NC(=O)[C@@H](N)CCCCN)C(=O)N[C@@H](CNC(=O)/C=C/C(=O)OC)C(=O)O [listing 1 of 2 here]
- Drug uptake (Saccharomyces cerevisiae [11]): 0.79 nmol/min/mg
- Drug uptake (Saccharomyces cerevisiae [12]): 1.61 nmol/min/mg
- Drug uptake (Saccharomyces cerevisiae [13]): 1.18 nmol/min/mg
- Drug uptake (Saccharomyces cerevisiae [14]): 0.81 nmol/min/mg
- Stability (Saccharomyces cerevisiae [15]): 14 nmol/min
- Stability (Saccharomyces cerevisiae [16]): 14 nmol/min
- Stability (Saccharomyces cerevisiae [17]): 14 nmol/min
- Stability (Saccharomyces cerevisiae [18]): 14 nmol/min
- Stability (Saccharomyces cerevisiae [19]): 14 nmol/min
- Stability (Candida albicans [20]): 20 nmol/min
- Stability (Candida albicans [21]): 20 nmol/min
- Stability (Candida albicans [22]): 20 nmol/min

SMILES: CCC[C@H](NC(=O)[C@@H](N)CCCCN)C(=O)N[C@@H](CNC(=O)/C=C/C(=O)OC)C(=O)O [listing 2 of 2 here]
- MIC (Saccharomyces cerevisiae [1]): 32 µg/mL (≈ 72.2 µM)
- MIC (Saccharomyces cerevisiae [2]): 32 µg/mL (≈ 72.2 µM)
- MIC (Saccharomyces cerevisiae [3]): 4 µg/mL (≈ 9.02 µM)
- MIC (Saccharomyces cerevisiae [4]): 8 µg/mL (≈ 18 µM)
- MIC (Saccharomyces cerevisiae [5]): 32 µg/mL (≈ 72.2 µM)
- MIC (Candida albicans [6]): 8 µg/mL (≈ 18 µM)
- MIC (Candida albicans [7]): 4 µg/mL (≈ 9.02 µM)
- MIC (Candida albicans [8]): 1 µg/mL (≈ 2.25 µM)
- MIC (Candida albicans [9]): 8 µg/mL (≈ 18 µM)
- MIC (Candida albicans [10]): 8 µg/mL (≈ 18 µM)

SMILES: C[C@H](N)C(=O)N[C@@H](C)C(=O)N[C@@H](C)C(=O)O
- Drug uptake (Saccharomyces cerevisiae [11]): 3.15 nmol/min/mg
- Drug uptake (Saccharomyces cerevisiae [12]): 5.3 nmol/min/mg
- Drug uptake (Saccharomyces cerevisiae [13]): 4.74 nmol/min/mg
- Drug uptake (Saccharomyces cerevisiae [14]): 2.91 nmol/min/mg

SMILES: NC(CC(=O)NO)C(=O)O (centres undefined)
- MIC (Saccharomyces cerevisiae [23]): 256 µg/mL (≈ 1730 µM)
- MIC (Saccharomyces cerevisiae [24]): 256 µg/mL (≈ 1730 µM)
- MIC (Saccharomyces cerevisiae [25]): 64 µg/mL (≈ 432 µM)
- MIC (Saccharomyces cerevisiae [26]): 64 µg/mL (≈ 432 µM)
- MIC (Saccharomyces cerevisiae [27]): 128 µg/mL (≈ 864 µM)
- MIC (Candida albicans [6]): 256 µg/mL (≈ 1730 µM)
- MIC (Candida albicans [7]): 256 µg/mL (≈ 1730 µM)
- MIC (Candida albicans [8]): 128 µg/mL (≈ 864 µM)
- MIC (Candida albicans [9]): 256 µg/mL (≈ 1730 µM)
- MIC (Candida albicans [10]): 256 µg/mL (≈ 1730 µM)
- Drug uptake (Saccharomyces cerevisiae [11]): 1.54 nmol/min/mg
- Drug uptake (Saccharomyces cerevisiae [12]): 2.25 nmol/min/mg
- Drug uptake (Saccharomyces cerevisiae [13]): 1.69 nmol/min/mg
- Drug uptake (Saccharomyces cerevisiae [14]): 1.25 nmol/min/mg

SMILES: CSCC[C@H](NC(=O)[C@@H](N)CCSC)C(=O)N[C@@H](Cc1cccc(F)c1)C(=O)O (H-Met-Met-[Phe(3-F)]-OH)
- MIC (Saccharomyces cerevisiae [1]): 256 µg/mL (≈ 575 µM)
- MIC (Saccharomyces cerevisiae [2]): 512 µg/mL (≈ 1150 µM)
- MIC (Saccharomyces cerevisiae [3]): 32 µg/mL (≈ 71.8 µM)
- MIC (Saccharomyces cerevisiae [4]): 32 µg/mL (≈ 71.8 µM)
- MIC (Saccharomyces cerevisiae [5]): 256 µg/mL (≈ 575 µM)
- MIC (Candida albicans [6]): 128 µg/mL (≈ 287 µM)
- MIC (Candida albicans [7]): 128 µg/mL (≈ 287 µM)
- MIC (Candida albicans [8]): 32 µg/mL (≈ 71.8 µM)
- MIC (Candida albicans [9]): 128 µg/mL (≈ 287 µM)
- MIC (Candida albicans [10]): 128 µg/mL (≈ 287 µM)
- Drug uptake (Saccharomyces cerevisiae [11]): 0.64 nmol/min/mg
- Drug uptake (Saccharomyces cerevisiae [12]): 1.11 nmol/min/mg
- Drug uptake (Saccharomyces cerevisiae [13]): 1.23 nmol/min/mg
- Drug uptake (Saccharomyces cerevisiae [14]): 0.67 nmol/min/mg
- Stability (Saccharomyces cerevisiae [15]): 14 nmol/min
- Stability (Saccharomyces cerevisiae [16]): 14 nmol/min
- Stability (Saccharomyces cerevisiae [17]): 14 nmol/min
- Stability (Saccharomyces cerevisiae [18]): 14 nmol/min
- Stability (Saccharomyces cerevisiae [19]): 14 nmol/min
- Stability (Candida albicans [20]): 20 nmol/min
- Stability (Candida albicans [21]): 20 nmol/min
- Stability (Candida albicans [22]): 20 nmol/min

Source: ChEMBL document CHEMBL1649115, “Enhanced susceptibility to antifungal oligopeptides in yeast strains overexpressing ABC multidrug efflux pumps” (Antimicrob Agents Chemother, 2008)
